Data on five compounds can be found in ChEMBL document CHEMBL1275449, “Potent in vitro antifungal activities of naturally occurring acetylenic acids” (Antimicrob Agents Chemother, 2008).

Activity calls are given as the source filed them. No cut-off for these calls is given here.

The test system of data set [1] is Candida albicans. As to the kind of experiment: Antifungal activity against Candida albicans ATCC 90028 at 168.9 uM after 48 hrs by CLSI method. Type of data set: functional, organism-based. The method, boiled down:
(§1)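 Candida inocula came from 24–72-h SD agar colonies suspended in saline. They were diluted by OD630 standard curve into RPMI 1640 (0.2% dextrose, 0.03% glutamine, 0.165 M MOPS, pH 7.0) to 1.5 × 10³ CFU/ml. Compounds were run as 11 twofold dilutions in 20% DMSO-saline, in duplicate, at 35°C for 48 h, with OD530 read before and after. Percent growth at the top concentration, IC50, MIC, and MFC (SD agar plating) were derived.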

Data set [2] deals with Candida albicans. As to the kind of experiment: Antifungal activity against Fluconazole resistant Candida albicans isolate 17 at 168.9 uM after 48 hrs by CLSI method. Type of data set: functional, organism-based. The method, boiled down:
(§2)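 Candida in CLSI broth microdilution. Saline colony suspension set to 1.5 × 10³ CFU/ml (final) in MOPS-buffered RPMI 1640, pH 7.0. Test agent given as twofold serial dilutions in 20% DMSO-saline, duplicate wells. 35°C for 48 h. Growth read as OD530 before and after incubation. Percent inhibition scored at the highest test concentration.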

A further data set deals with Candida tropicalis. As to the kind of experiment: Antifungal activity against Candida tropicalis ATCC 750 at 168.9 uM after 48 hrs by CLSI method. Type of data set: functional, organism-based. The method, boiled down:
(§3)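 Yeast suspensions made from 3-5 colonies off 24-72 h SD agar plates in saline. They were diluted by OD630 standard curve in RPMI 1640 (0.2% dextrose, 0.03% glutamine, 0.165 M MOPS, pH 7.0) to 1.5 × 10³ CFU/ml. Twofold dilutions (11 concentrations, 20% DMSO-saline) run in duplicate. OD530 read before and after 35°C, 48 h. Line values are top test concentrations; no-growth endpoints give MIC/MFC.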

Data set [3] deals with Cryptococcus neoformans. The data set is described as follows: Antifungal activity against Cryptococcus neoformans ATCC 90113 at 168.9 uM after 72 hrs by CLSI method. The format is functional, organism-based. In short, it runs like this:
(§4)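 SD broth replaced RPMI because growth in RPMI was poor; other CLSI conditions were kept. Inoculum was 1.5 × 10³ CFU/ml from colonies on SD agar, checked by plating. Twofold serial dilutions (11 concentrations) in 20% DMSO-saline were tested in duplicate. OD530 was read before and after incubation at 35°C for 72 h. Percent growth gave IC50; the MIC is the lowest concentration with no detectable growth.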

In the next data set the test system is Aspergillus flavus. The data set is described as follows: Antifungal activity against Aspergillus flavus ATCC 204304 at 168.9 uM after 48 hrs by CLSI method. Type of data set: functional, organism-based.
Data set [4] concerns Aspergillus niger. As to the kind of experiment: Antifungal activity against Aspergillus niger ATCC 16404 at 168.9 uM after 48 hrs by CLSI method. Type of data set: functional, organism-based.
The test system of data set [5] is Trichophyton rubrum. The data set is described as follows: Antifungal activity against Trichophyton rubrum ATCC MYA-4438 at 168.9 uM after 5 days by CLSI method. Type of data set: functional, organism-based.
Data set [6] relates to Trichophyton rubrum. As to the kind of experiment: Antifungal activity against Trichophyton rubrum ATCC 10218 at 168.9 uM after 5 days by CLSI method. Type of data set: functional, organism-based.
Data set [7] relates to Candida albicans. The data set is described as follows: Antifungal activity against Candida albicans ATCC 90028 at 9.4 uM after 48 hrs by CLSI method. Type of data set: functional, organism-based. The method, boiled down:
as §2

The subject of data set [8] is Candida albicans. The data set is described as follows: Antifungal activity against Candida albicans ATCC 200955 at 9.4 uM after 48 hrs by CLSI method. The format is functional, organism-based. The method, boiled down:
as §2

Data set [9] concerns Pichia kudriavzevii. The data set is described as follows: Antifungal activity against Candida krusei ATCC 6258 at 9.4 uM after 48 hrs by CLSI method. The format is functional, organism-based. In short, it runs like this: as §2
Data set [10] has as its system Candida parapsilosis. As to the kind of experiment: Antifungal activity against Candida parapsilosis ATCC 22019 at 9.4 uM after 48 hrs by CLSI method. Type of data set: functional, organism-based. The method, boiled down:
as §2

The test system of data set [11] is Trichophyton mentagrophytes. As to the kind of experiment: Antifungal activity against Trichophyton mentagrophytes ATCC MYA-4439 at 9.4 uM after 5 days by CLSI method. Type of data set: functional, organism-based. In short, it runs like this: (§5)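 Trichophyton growth scraped from 1–6-week potato dextrose slants and filtered through Miracloth. Inoculum 2.7 × 10⁴ CFU/ml (final) in 5% Alamar blue-RPMI 1640 buffered with MOPS, pH 7.0. Duplicate twofold dilutions from 20% DMSO-saline. Incubated 35°C for 5 days. Fluorescence read at 544 nm excitation, 590 nm emission. Inhibition assessed at the highest test concentration.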

Data set [12] concerns Trichophyton rubrum. As to the kind of experiment: Antifungal activity against Trichophyton rubrum ATCC 10218 at 9.4 uM after 5 days by CLSI method. Type of data set: functional, organism-based. In short, it runs like this: as §5
Data set [13] has as its system Candida albicans. The data set is described as follows: Antifungal activity against Candida albicans ATCC 14053 at 9.4 uM after 48 hrs by CLSI method. The format is functional, organism-based. The method, boiled down:
as §2

Data set [14] concerns Candida albicans. As to the kind of experiment: Antifungal activity against Candida albicans ATCC 32354 at 9.4 uM after 48 hrs by CLSI method. Type of data set: functional, organism-based. The method, boiled down:
as §2

Data set [15] relates to Candida albicans. As to the kind of experiment: Antifungal activity against Candida albicans ATCC 32354 at 198.1 uM after 48 hrs by CLSI method. Type of data set: functional, organism-based. In short, it runs like this:
as §1

The test system of data set [16] is Candida parapsilosis. As to the kind of experiment: Antifungal activity against Candida parapsilosis ATCC 22019 at 198.1 uM after 48 hrs by CLSI method. Type of data set: functional, organism-based. In short, it runs like this: as §3
Data set [17] deals with Aspergillus fumigatus. As to the kind of experiment: Antifungal activity against Aspergillus fumigatus ATCC 90906 at 198.1 uM after 48 hrs by CLSI method. Type of data set: functional, organism-based.
Data set [18] relates to Candida albicans. The data set is described as follows: Antifungal activity against Candida albicans ATCC 32354 at 187.7 uM after 48 hrs by CLSI method. The format is functional, organism-based. The method, boiled down: as §1
Data set [19] relates to Candida albicans. As to the kind of experiment: Antifungal activity against Candida albicans ATCC 200955 at 187.7 uM after 48 hrs by CLSI method. Type of data set: functional, organism-based. The method, boiled down:
as §1

In data set [20] the test system is Candida albicans. As to the kind of experiment: Antifungal activity against Fluconazole resistant Candida albicans isolate 1 at 187.7 uM after 48 hrs by CLSI method. The format is functional, organism-based. In short, it runs like this: as §2
Data set [21] relates to Nakaseomyces glabratus. As to the kind of experiment: Antifungal activity against Candida glabrata ATCC 90030 at 187.7 uM after 48 hrs by CLSI method. Type of data set: functional, organism-based. The method, boiled down:
as §1

The subject of data set [22] is Cryptococcus neoformans. The data set is described as follows: Antifungal activity against Cryptococcus neoformans ATCC 66031 at 187.7 uM after 72 hrs by CLSI method. Type of data set: functional, organism-based. The method, boiled down:
as §4

For data set [23], the system named is Aspergillus fumigatus. The data set is described as follows: Antifungal activity against Aspergillus fumigatus ATCC 90906 at 187.7 uM after 48 hrs by CLSI method. Type of data set: functional, organism-based.
Data set [24] deals with Aspergillus niger. The data set is described as follows: Antifungal activity against Aspergillus niger ATCC 16404 at 187.7 uM after 48 hrs by CLSI method. The format is functional, organism-based.
The test system of data set [25] is Candida albicans. As to the kind of experiment: Antifungal activity against Candida albicans ATCC 32354 at 169.8 uM after 48 hrs by CLSI method. The format is functional, organism-based. In short, it runs like this:
as §1

In data set [26] the test system is Candida albicans. As to the kind of experiment: Antifungal activity against Fluconazole resistant Candida albicans isolate 17 at 169.8 uM after 48 hrs by CLSI method. Type of data set: functional, organism-based. The method, boiled down:
as §2

For data set [27], the system named is Nakaseomyces glabratus. As to the kind of experiment: Antifungal activity against Candida glabrata ATCC 90030 at 169.8 uM after 48 hrs by CLSI method. The format is functional, organism-based. In short, it runs like this:
as §1

Data set [28] has as its system Pichia kudriavzevii. The data set is described as follows: Antifungal activity against Candida krusei ATCC 6258 at 169.8 uM after 48 hrs by CLSI method. Type of data set: functional, organism-based. The method, boiled down: as §1
For a further data set, the system named is Mus musculus. As to the kind of experiment: Toxicity in mouse up to 34 umol/kg/day, ip for 3 days. The format is organism-based. The conditions noted are these: in vivo, 72 h.
In data set [29] the test system is Cryptococcus neoformans. The data set is described as follows: Antifungal activity against Cryptococcus neoformans ATCC 90113 at 169.8 uM after 72 hrs by CLSI method. The format is functional, organism-based. In short, it runs like this:
as §4

For data set [30], the system named is Aspergillus niger. As to the kind of experiment: Antifungal activity against Aspergillus niger ATCC 16404 at 169.8 uM after 48 hrs by CLSI method. Type of data set: functional, organism-based.
Data set [31] concerns Trichophyton rubrum. The data set is described as follows: Antifungal activity against Trichophyton rubrum ATCC MYA-4438 at 169.8 uM after 5 days by CLSI method. Type of data set: functional, organism-based.

For the compound `CCCCCC#CCC#CCC#CCC#CCCCC(=O)O`, the result in the data set on Candida albicans [1], with Candida albicans [2], in the data set with Candida tropicalis, in the data set with Cryptococcus neoformans [3], in the data set with Aspergillus flavus and in the data set on Aspergillus niger [4] was inactive. The outcome in the data set with Trichophyton rubrum [5] and in the data set on Trichophyton rubrum [6] was inactive.
Take `CC(=O)N1CCN(c2ccc(OCC3COC(Cn4ccnc4)(c4ccc(Cl)cc4Cl)O3)cc2)CC1` (centres undefined) [KETOCONAZOLE]: the outcome (in the data set on Candida albicans [7]; with Candida albicans [8]; with Pichia kudriavzevii [9]; with Candida parapsilosis [10]; in data set [11]; in the data set with Trichophyton rubrum [12]) was inactive. The result with Candida albicans [13] and in the data set with Candida albicans [14] was inactive.
On to `CCCCCCCCCC#CCCCCC(=O)O`, for which the result in the data set with Candida albicans [15], with Candida parapsilosis [16] and with Aspergillus fumigatus [17] was inactive.
Consider `CCCCCCCCCCC#CCCCCC(=O)O`, for which the result in the data set with Candida albicans [18], with Candida albicans [19], in the data set on Candida albicans [20], with Nakaseomyces glabratus [21], in the data set with Cryptococcus neoformans [22] and in the data set with Aspergillus fumigatus [23] was inactive. For the same compound, in the data set with Aspergillus niger [24], the outcome was inactive.
For `CCCCCCCCCCCCC#CCCCCC(=O)O` [6-NONADECYNOIC ACID], the result in the data set on Candida albicans [25], in the data set on Candida albicans [26], in the data set on Nakaseomyces glabratus [27], in the data set on Pichia kudriavzevii [28], in the data set with Cryptococcus neoformans [29] and in the data set on Aspergillus niger [30] was inactive. Further, the outcome in the data set with Trichophyton rubrum [31] was inactive. The Activity entry with Mus musculus is given as “Non-toxic”.
